Screening data from PubChem BioAssay.
Rows were chosen to be rich in hits. Some 3.3% of all compounds tested hit in one or more screens of this group.
SENP8 block-1 = SENP8 protease inhibitors, primary screen, biochemical, luminescence; inhibition, % at 10 µM; 1.2% of 330,000 active; Sentrin-specific protease 8 (Homo sapiens), Q96LD8; purified SENP8, Z-RLRGG-aminoluciferin cleavage; in the data active means inhibition above about 50%
SENP7 block = SENP7 protease inhibitors, primary screen, biochemical, luminescence, uHTS | recombinant SENP7, Z-RLRGG-aminoluciferin luminescence, 40 min | 1.5% of 330,000 active | inhibition, % at 5 µM;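 active means inhibition above about 50% at the single test dose, limit read from the data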;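 further: plate controls were DMSO with enzyme for no effect and no enzyme buffer wells for full effect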
Target sequence (Q9BQF6 706-1050 limits assumed): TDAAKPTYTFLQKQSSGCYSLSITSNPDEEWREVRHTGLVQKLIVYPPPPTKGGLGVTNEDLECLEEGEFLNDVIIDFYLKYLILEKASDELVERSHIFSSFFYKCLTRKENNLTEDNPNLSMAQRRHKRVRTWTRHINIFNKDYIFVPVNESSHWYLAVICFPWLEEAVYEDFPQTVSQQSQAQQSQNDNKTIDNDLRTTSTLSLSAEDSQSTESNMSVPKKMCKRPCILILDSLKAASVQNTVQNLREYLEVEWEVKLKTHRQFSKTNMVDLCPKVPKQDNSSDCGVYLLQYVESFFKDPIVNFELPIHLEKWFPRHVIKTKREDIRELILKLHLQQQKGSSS
SENP6 inh = SENP6 protease inhibitors, primary screen, biochemical, luminescence, uHTS. Sentrin-specific protease 6 (Homo sapiens), Q9GZR1. Recombinant SENP6 catalytic domain, aminoluciferin luminescence. inhibition, % at 10 µM. 1.8% of 330,000 active. AID 2599, 2010;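 active means inhibition above about 50% at the single tested dose, limit read from the data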;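 further: plate controls were DMSO wells with enzyme for no effect and DMSO wells lacking enzyme for full effect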
CendR NRP1 mod = modulators of CendR peptide binding to NRP-1, primary screen, biochemical, fluorescence polarization, uHTS. FAM-RPARPAR peptide binding to NRP-1. inhibition, % at 25 µM. 0.85% of 360,000 active. AID 602438, 2012;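 active means inhibition or corrected inhibition above about 18%, plus a signal ratio from 0.5 to 1.5, limit read from the data, passing the limit was not always enough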
SENP1 FRET inh = human SENP1 catalytic domain inhibitors, primary screen, biochemical, FRET, uHTS. AID 624204, 2012. Sentrin-specific protease 1 (Homo sapiens), Q9P0U3. inhibition, % at 10 µM. 0.21% of 360,000 active. recombinant SENP1 catalytic domain, CyPet-SUMO1-YPet FRET cleavage;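 active means inhibition at least 30% at 10 µM, raw YFP signal under a set limit, fluorescence ratio 0.5 to 1.5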;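 further: 0% = enzyme with DMSO and 100% = no enzyme wells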
Target sequence (Q9P0U3 419-644 limits assumed): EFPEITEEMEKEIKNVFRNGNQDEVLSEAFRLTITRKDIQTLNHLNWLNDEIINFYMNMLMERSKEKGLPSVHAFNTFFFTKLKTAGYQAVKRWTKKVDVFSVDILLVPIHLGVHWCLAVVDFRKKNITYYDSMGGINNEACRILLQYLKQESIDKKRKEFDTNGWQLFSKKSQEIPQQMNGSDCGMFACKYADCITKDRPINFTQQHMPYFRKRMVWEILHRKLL
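Material – human SENP1 catalytic domain · Input – SENP1 enzyme, 20 pM final · Compound dosing – single concentration of 10 µM compound, 0.5% DMSO final · Timing – enzyme reaction for 50 min at room temperature, dark · Measured by – FRET fluorescence in CFP and YFP emission channels · Control set – no-enzyme wells low, DMSO-plus-enzyme wells high control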
SENP8 block-2 = human SENP8 protease inhibitors, primary screen, biochemical, fluorescence, Nedd8 protein substrate, uHTS; AID 602440, 2012; recombinant SENP8; inhibition, % at 20 µM; 0.64% of 360,000 active; in the data active means inhibition mostly above about 40%, no sharp cut-off; inactive means mostly below about 27%
The depositor's hits bear a star; nt = no result given.

SMILES	SENP8 block-1	SENP7 block	SENP6 inh	CendR NRP1 mod	SENP1 FRET inh	SENP8 block-2
COc1ccc(NC(=O)c2ccco2)cn1	1	10	-8	26*	-7	8
Fc1ccc(N2CCN(C3=Nc4cccc5cccc3c45)CC2)cc1	-4	0	5	-72	90*	17
CCOC(=O)c1c2c(n(-c3ccc(OC)cc3)c1C)C(=O)C(=O)c1ccccc1-2	nt	nt	nt	34*	3	110*
N#Cc1cc2c(nc1SCc1nc3ccccc3[nH]1)CCC2	54*	12	81*	nt	nt	nt
COc1ccccc1CNC(=O)c1cc(-c2ccccc2)nn1Cc1cc(C)no1	-3	0	-4	27*	0	7
CCCCC#Cc1cncc(C(=O)N/N=C/c2cccc(OC)c2)c1	-7	-1	-35	38*	2	15
Cc1cccc(N/N=C(\C#N)S(=O)(=O)C(C)(C)C)c1	nt	nt	nt	6	1	23
N/C(=N\OC(=O)c1cc(Cl)ccc1Cl)c1cccnc1	-10	0	-14	4	4	19
O=C(NCC1CC1)c1cc2c(c(-c3cccc(-c4ccccc4F)c3)n1)[C@@H](CCO)N(C(=O)CC1CC1)C2	nt	nt	nt	7	-2	21
COCc1ccc(CN2CCC(n3nccc3NC(=O)c3ccc4c(c3)OCO4)CC2)o1	nt	nt	nt	-9	-2	0
CCc1nc2ccc(C(=O)NCCOc3ccc(OC)cc3)cn2c1N(C)CCCc1ccccc1	nt	nt	nt	-4	-6	2
COc1ccc(-c2csc(C(C)(O)c3ccncc3)n2)cc1OC (stereo unspecified)	nt	nt	nt	-11	2	13
O=C(NCCc1ccc(Cl)cc1)c1ccc(=O)[nH]c1	-2	-8	-17	-4	1	4
CCCc1nc2c(Cl)cc(C(F)(F)F)cn2c1Cc1ccc(OC)cc1C	nt	nt	nt	-2	-6	-4
Cc1c(NC(=O)c2c(F)c(F)c(F)c(F)c2F)c(=O)n(-c2ccccc2)n1C	3	-10	-3	1	-1	0
CCOC(=O)C(=CN(CCc1ccccc1)CC(=O)OC)C(=O)OCC	-1	0	3	26*	1	-1
COCCCn1c(SCC(=O)NC2CCS(=O)(=O)C2)nnc1-c1ccc(Cl)cc1 (stereo unspecified)	1	1	11	23*	3	4
CC1(C(=O)NS(=O)(=O)C2CC2)CCCN(C(=O)c2cccc(Cl)c2)C1 (stereo unspecified)	nt	nt	nt	9	3	16
COc1cc(C(=O)N2CCCC(c3cc(C(=O)NCc4ccccc4)no3)C2)cc(OC)c1C (stereo unspecified)	nt	nt	nt	8	2	15
CC(=O)c1cccc(N/C=C\C(=O)c2ccc(C)cc2)c1	nt	nt	nt	-11	-75	-236
CC(C)C1C(C#N)=C(N)Oc2n[nH]c(-c3ccc4ccccc4c3)c21 (stereo unspecified)	1	0	-18	27*	0	-31
COC(=O)[C@@]1(Cc2ccc(OC)cc2)[C@H]2c3cc(C(=O)N4CCCC4)n(CCN4CCOCC4)c3C[C@H]2CN1C(=O)c1ccccc1	nt	nt	nt	23*	-2	-1
CCN(CC)C(=O)CN1C(=O)/C(=C/c2ccccc2)SC1=S	-18	-10	-35	20*	2	35
CSc1nc2ccc(NC(=O)c3ccc(=O)[nH]c3)cc2s1	-8	6	6	8	-1	-4
Cc1ccc(NC(=S)N2CCCC(c3nc4ccccc4[nH]3)C2)cc1 (stereo unspecified)	3	4	-6	4	1	3
SMILES	SENP8 block-1	SENP7 block	SENP6 inh	CendR NRP1 mod	SENP1 FRET inh	SENP8 block-2
CCOC(=O)c1cnc2ccc(C)cc2c1NCCO	-3	-1	-27	27*	1	-104
CC(=O)Nc1ccc(NC2=C(Cl)C(=O)c3ccccc3C2=O)cc1	24	10	12	nt	nt	nt
O=S1(=O)CC(N2CCCC2)CN1Cc1cn(Cc2ccc(F)cc2)nn1 (stereo unspecified)	nt	nt	nt	18	0	21
CCOC(=O)c1cc2c(c(-c3cccc(-c4cc5ccccc5o4)c3)n1)[C@@H](CCO)N(S(=O)C(C)(C)C)C2 (stereo partly specified)	nt	nt	nt	-28	-11	-12
COC(=O)c1cc2c(n1S(=O)(=O)c1ccc(C)cc1)C(=O)C(=O)c1[nH]cc(C(=O)OCc3ccccc3)c1-2	nt	nt	nt	27*	0	108*
CCCNC(=O)c1cc(C2CCCN(C(=O)C3CCCCC3)C2)on1 (stereo unspecified)	nt	nt	nt	-4	1	14
O=c1oc(-c2cccs2)nc2sc3c(c12)CCC3	15	-16	23	-19	-24	-127
O=C(Nc1ccc(NC(=O)c2cc3ccccc3o2)cc1)c1ccco1	-8	-4	-14	8	-1	-34
CCCCN1CC[C@H]2C=CC[C@@H](C(=O)Nc3ccccc3)[C@H]2C1=O	1	1	5	32*	-1	-3
CC(C)C[C@H]1CN(CCCC[C@@H]2CNC(=O)C(=O)N2CC2CCCCC2)C(=O)C(=O)N1Cc1ccccc1	nt	nt	nt	-7	1	13
Cc1ccc(C)c(S(=O)(=O)N2CCN(C(=O)Cc3sc(C)nc3-c3ccc(F)cc3)CC2)c1	nt	nt	nt	10	1	15
Cc1nc2c(-c3ccc(F)cc3)c(C)nn2c(C)c1CCC(=O)Nc1ccccc1	3	6	61*	9	-2	-20
C[C@]12CCC[C@H](O1)c1c(cc3c(c1O)C(=O)c1c(O)cc(O)cc1C3=O)O2	-10	-7	-10	-196	31*	58*
Oc1ccc(/C=N/NC(=S)Nc2cccnc2)cc1	-4	11	-15	23*	-1	-22
O=C1/C(=C\c2cc(Cl)c(O)c(Cl)c2)SC(=S)N1Cc1ccccc1	nt	nt	nt	146	-4	48*
O=C(Nc1ccc(F)cc1)Nc1ccc2c(c1)CCC2	-10	30	-9	5	1	0
Cc1cc2cc3c(=O)[nH]c(=O)nc-3n(CC(O)C(O)C(O)CO)c2cc1C (stereo unspecified)	nt	nt	nt	25*	-27	-454
Cc1ccc(C(=O)N2CCN(C34CC5CC(CC(C5)C3)C4)CC2)o1	-10	11	-7	25*	0	11
O=C(O)C1Cc2ccccc2CN1C(=O)c1ccccc1 (stereo unspecified)	-2	5	-2	-5	0	12
O=C(Cc1ccccc1)NCC(=O)N1CCN(c2ccc(F)cc2)CC1	nt	nt	nt	26*	1	10
CCOC(=O)c1c(C)nsc1NC(=O)C1(C)CCN1C(=O)CC (stereo unspecified)	nt	nt	nt	-8	0	12
COC(=O)c1ccc(C2Nc3cccc4cccc(c34)N2)cc1	2	12	27	10	11	54*
CCOc1cccc(CNc2ccc(O)cc2)c1OCc1ccccc1Cl	9	55*	28	-1	14	30
